pIC50: −log10 of the molar value. The source made the active and inactive calls. The rule behind the calls is not given here.
Assays:
[1] = target: T1, CDK9/cyclin T1 (Homo sapiens) (UniProt O60563+P50750); assay: Inhibition of CDK9/CyclinT1 in human ARN8 cells assessed as increase in p53-dependent transcriptional activity after 24 hrs by beta-galactosidase reporter gene assay; type: cell-based
How it was run: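 Arn-8 human melanoma cells stably carrying p53-responsive pRGCΔfoslacZ reporter; 24 h compound exposure, then permeabilized with 0.3% Triton X-100 for 15 min. 4-Methylumbelliferon-β-D-galactopyranoside added (80 μM final); fluorescence read at 355/460 nm (ex/em) after 1 h as β-galactosidase activity.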

[2] = test system: HCT-116; assay: Induction of apoptosis in human HCT116 cells assessed as change in BCL2 level up to 5 uM after 24 hrs by immunoblotting analysis; type: functional, cell-based
How it was run: (§1)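 Cells were treated for 24 h, harvested directly into Laemmli sample buffer, and run on SDS-PAGE. Proteins were blotted to nitrocellulose, blocked, probed overnight with primary antibodies, then with peroxidase-linked secondaries. Bands were detected by ECL with a CCD camera. PCNA and tubulin served as loading references.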

[3] = target: CDK9/cyclin T1 (Homo sapiens, UniProt P50750); assay: Inhibition of CDK9/CyclinT1 (unknown origin) using (YSPTSPS)2KK as substrate; type: protein-complex assay
CDK9/cyclin T1, sequence (O60563 whole entry): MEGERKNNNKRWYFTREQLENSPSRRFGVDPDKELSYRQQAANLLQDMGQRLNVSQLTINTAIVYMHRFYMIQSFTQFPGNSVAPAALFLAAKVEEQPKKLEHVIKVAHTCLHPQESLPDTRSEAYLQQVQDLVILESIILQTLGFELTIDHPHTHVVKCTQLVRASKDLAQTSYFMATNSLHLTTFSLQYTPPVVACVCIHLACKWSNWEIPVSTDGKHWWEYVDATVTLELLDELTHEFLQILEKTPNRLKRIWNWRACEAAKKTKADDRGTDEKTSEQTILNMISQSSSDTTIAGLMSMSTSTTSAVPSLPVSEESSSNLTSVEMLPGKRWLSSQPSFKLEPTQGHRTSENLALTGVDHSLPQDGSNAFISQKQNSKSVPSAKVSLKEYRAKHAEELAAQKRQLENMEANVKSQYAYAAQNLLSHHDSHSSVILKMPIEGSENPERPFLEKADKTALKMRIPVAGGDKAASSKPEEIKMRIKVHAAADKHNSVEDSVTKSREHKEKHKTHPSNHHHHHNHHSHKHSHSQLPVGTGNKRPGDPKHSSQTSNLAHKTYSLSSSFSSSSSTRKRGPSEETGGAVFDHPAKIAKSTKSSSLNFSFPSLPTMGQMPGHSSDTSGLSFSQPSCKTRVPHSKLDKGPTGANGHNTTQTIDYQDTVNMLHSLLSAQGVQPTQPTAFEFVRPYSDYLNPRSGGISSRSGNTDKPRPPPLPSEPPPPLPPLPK
CDK9/cyclin T1, sequence (P50750 whole entry): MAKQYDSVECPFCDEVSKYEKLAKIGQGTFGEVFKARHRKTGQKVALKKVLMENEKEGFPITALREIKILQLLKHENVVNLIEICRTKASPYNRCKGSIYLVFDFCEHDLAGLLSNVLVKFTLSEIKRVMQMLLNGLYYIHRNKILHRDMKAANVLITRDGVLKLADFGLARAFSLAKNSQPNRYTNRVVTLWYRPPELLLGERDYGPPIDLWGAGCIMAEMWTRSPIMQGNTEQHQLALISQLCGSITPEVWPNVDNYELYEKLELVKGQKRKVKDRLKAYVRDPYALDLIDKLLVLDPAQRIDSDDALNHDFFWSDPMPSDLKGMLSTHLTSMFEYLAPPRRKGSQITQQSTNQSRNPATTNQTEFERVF
How it was run: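 Buffer was 60 mM HEPES-NaOH pH 7.5, 3 mM MgCl2, 3 mM MnCl2, vanadate, DTT and PEG. Reactions were stopped with H3PO4 and spotted on P-81 paper, which was then washed. Radioactivity was imaged; IC50 taken from dose–response curves.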

[4] = test system: HCT-116; assay: Cell cycle arrest in human HCT116 cells assessed as accumulation at G2/M phase at 1 uM after 24 hrs by propidium iodide staining-based flow cytometric analysis (reference value: 19.6%); type: functional
How it was run: (§2)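 Sub-confluent cells treated at several concentrations for 24 h, then pulsed with 10 μM BrdU for 30 min at 37 °C before harvest. Cells were PBS-washed, fixed in 70% ethanol, denatured in 2 M HCl and neutralized. Stained with fluorescein anti-BrdU and propidium iodide; DNA content read by flow cytometry with 488 nm excitation.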

[5] = target: T1, CDK9/cyclin T1 (Homo sapiens); assay: Inhibition of CDK9/CyclinT1-mediated phosphorylation of RNA polymerase 2 at Ser5 in human HCT116 cells up to 25 uM after 24 hrs by immunoblotting analysis; type: cell-based; conditions: HCT-116
How it was run: (§3)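 Immunoblot: cells lysed by harvesting in Laemmli sample buffer, proteins run on SDS-PAGE, electroblotted to nitrocellulose, blocked, primary antibodies overnight, peroxidase-conjugated secondaries, ECL detection by CCD camera. Antibodies included anti-phospho RNA polymerase II (S2), anti-RNA polymerase II (ARNA-3), anti-p53 (DO-1), anti-p21waf1 (118), anti-PCNA.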

[6] = test system: HCT-116; assay: Cell cycle arrest in human HCT116 cells assessed as accumulation at S phase after 24 hrs by BrdU incorporation assay; type: functional, cell-based
How it was run: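 Sub-confluent cells were exposed to compound for 24 h, then pulse-labeled with 10 μM BrdU for 30 min at 37 °C. After ethanol (70%) fixation and 2 M HCl denaturation, cells were stained with fluorescein anti-BrdU antibody plus propidium iodide. The BrdU-positive S-phase fraction was quantified by flow cytometry (488 nm laser).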

[7] = test system: CCRF-CEM; assay: Ratio of roscovitine IC50 to compound IC50 for human CEM cells; type: functional
How it was run: (§4)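 Cytotoxicity IC50s underlying the ratio: cells treated in triplicate with three-fold compound dilutions for 72 h, then Calcein AM added and live-cell fluorescence read at 485/538 nm (ex/em).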

[8] = target: Cyclin-dependent kinase 7/ cyclin H (Homo sapiens) (UniProt P51946+P50613); assay: Inhibition of CDK7/CyclinH/MAT1-mediated phosphorylation of RNA polymerase 2 at Ser5 in human K562 cells up to 25 uM after 24 hrs by immunoblotting analysis; type: cell-based
[9] = test system: K562; assay: Ratio of roscovitine IC50 to compound IC50 for human K562 cells; type: functional; how it was run: as §4
[10] = target: Cyclin-dependent kinase 5/CDK5 activator 1 (Homo sapiens, UniProt Q00535); assay: Inhibition of CDK5/P35 (unknown origin) using histone H1 as substrate; type: protein-complex assay
Cyclin-dependent kinase 5/CDK5 activator 1, sequence (Q00535 whole entry): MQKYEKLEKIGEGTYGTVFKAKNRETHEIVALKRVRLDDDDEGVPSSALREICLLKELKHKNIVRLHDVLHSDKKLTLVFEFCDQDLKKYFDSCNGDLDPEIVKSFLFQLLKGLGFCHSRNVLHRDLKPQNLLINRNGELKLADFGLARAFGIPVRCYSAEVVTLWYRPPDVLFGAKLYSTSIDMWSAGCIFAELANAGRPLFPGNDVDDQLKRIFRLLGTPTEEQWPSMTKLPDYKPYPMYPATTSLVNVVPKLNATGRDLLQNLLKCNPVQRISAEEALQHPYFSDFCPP
Cyclin-dependent kinase 5/CDK5 activator 1, sequence (Q15078 whole entry, further chain): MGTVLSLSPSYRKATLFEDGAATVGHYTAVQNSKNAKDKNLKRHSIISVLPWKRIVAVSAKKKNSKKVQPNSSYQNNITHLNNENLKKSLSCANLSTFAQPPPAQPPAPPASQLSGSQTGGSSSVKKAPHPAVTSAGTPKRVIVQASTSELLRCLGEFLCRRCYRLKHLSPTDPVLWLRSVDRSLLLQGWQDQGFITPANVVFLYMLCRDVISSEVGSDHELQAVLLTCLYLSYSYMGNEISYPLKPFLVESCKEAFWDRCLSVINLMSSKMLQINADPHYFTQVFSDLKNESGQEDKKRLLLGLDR

[11] = target: T1, CDK9/cyclin T1 (Homo sapiens); assay: Inhibition of CDK9/CyclinT1-mediated phosphorylation of RNA polymerase 2 at Ser2 in human K562 cells up to 25 uM after 24 hrs by immunoblotting analysis; type: cell-based; how it was run: as §3
[12] = test system: HCT-116; assay: Cell cycle arrest in human HCT116 cells assessed as accumulation at S phase at 5 uM after 24 hrs by propidium iodide staining-based flow cytometric analysis (reference value: 31.6%); type: functional; how it was run: as §2
[13] = test system: HCT-116; assay: Cell cycle arrest in human HCT116 cells assessed as accumulation at subG1 phase at 0.2 uM after 24 hrs by propidium iodide staining-based flow cytometric analysis (reference value: 1.4%); type: functional; how it was run: as §2
[14] = test system: G-361; assay: Ratio of roscovitine IC50 to compound IC50 for human G361 cells; type: functional; how it was run: as §4
[15] = target: T1, CDK9/cyclin T1 (Homo sapiens); assay: Inhibition of CDK9/CyclinT1-mediated phosphorylation of RNA polymerase 2 at Ser5 in human K562 cells up to 25 uM after 24 hrs by immunoblotting analysis; type: cell-based; how it was run: as §3
[16] = test system: K562; assay: Cytotoxicity against human K562 cells assessed as reduction in number of viable cells after 72 hrs by fluorescence assay; type: functional, cell-based; conditions: K562, 72 h
How it was run: (§5)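 Three-fold compound dilutions tested in triplicate on cultured cells for 72 h. Viable cells detected by adding Calcein AM and reading fluorescence at 485/538 nm (ex/em).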

[17] = test system: K562; assay: Cell cycle arrest in human K562 cells assessed as accumulation at G2/M phase at 0.2 uM after 24 hrs by propidium iodide staining-based flow cytometric analysis (reference value: 13.8%); type: functional; how it was run: as §2
[18] = test system: HOS; assay: Ratio of roscovitine IC50 to compound IC50 for human HOS cells; type: functional; how it was run: as §4
[19] = test system: K562; assay: Induction of apoptosis in human K562 cells assessed as change in BCL2 level up to 5 uM after 24 hrs by immunoblotting analysis; type: functional, cell-based; how it was run: as §1
[20] = test system: K562; assay: Induction of apoptosis in human K562 cells assessed as decrease in MCL1 level after 24 hrs by immunoblotting analysis; type: functional, cell-based; how it was run: as §1
[21] = test system: HCT-116; assay: Cell cycle arrest in human HCT116 cells assessed as accumulation at G2/M phase at 0.2 uM after 24 hrs by propidium iodide staining-based flow cytometric analysis (reference value: 19.6%); type: functional; how it was run: as §2
[22] = test system: K562; assay: Cell cycle arrest in human K562 cells assessed as accumulation at G2/M phase at 1 uM after 24 hrs by propidium iodide staining-based flow cytometric analysis (reference value: 13.8%); type: functional; how it was run: as §2
[23] = test system: HCT-116; assay: Cytotoxicity against human HCT116 cells assessed as reduction in number of viable cells after 72 hrs by fluorescence assay; type: functional, cell-based; conditions: HCT-116, 72 h; how it was run: as §5
[24] = test system: K562; assay: Induction of apoptosis in human K562 cells assessed as change in PUMA level up to 5 uM after 24 hrs by immunoblotting analysis; type: functional, cell-based; how it was run: as §1
[25] = test system: G-361; assay: Cytotoxicity against human G361 cells assessed as reduction in number of viable cells after 72 hrs by fluorescence assay; type: functional, cell-based; conditions: G-361, 72 h; how it was run: as §5
[26] = target: T1, CDK9/cyclin T1 (Homo sapiens); assay: Inhibition of CDK9/CyclinT1 in human HCT116 cells assessed as decrease in Mdm2 expression at 1 to 5 uM after 24 hrs by immunoblotting analysis; type: cell-based; conditions: HCT-116; how it was run: as §3
[27] = test system: HCT-116; assay: Cell cycle arrest in human HCT116 cells assessed as accumulation at S phase at 1 uM after 24 hrs by propidium iodide staining-based flow cytometric analysis (reference value: 31.6%); type: functional; how it was run: as §2

inhibition [1]: Dose-dependent effect
pIC50 [3]: 6.78
inhibition [5]: Active
inhibition [8]: Active
pIC50 [10]: 7.15
inhibition [11]: Active
inhibition [15]: Active
inhibition [26]: Active
SMILES: CC[C@@H](Nc1nc(NCc2cc(Cl)ccc2O)c2ncn(C(C)C)c2n1)C(C)O (mixture of isomers)
Activity [2]: inactive
Activity [4]: 31.8%
Activity [6]: Dose-dependent effect
Ratio IC50 [7]: >9
Ratio IC50 [9]: >9
Activity [12]: 33.7%
Activity [13]: 1.5%
Ratio IC50 [14]: >9
pIC50 [16]: 5.48
Activity [17]: 25.8%
Ratio IC50 [18]: >9
Activity [19]: inactive
Activity [20]: Dose-dependent effect
Activity [21]: 23.4%
Activity [22]: 28.7%
pIC50 [23]: 5.70
Activity [24]: inactive
pIC50 [25]: 5.64
Activity [27]: 28.8%

Source: ChEMBL document CHEMBL2346655, “Synthesis and in vitro biological evaluation of 2,6,9-trisubstituted purines targeting multiple cyclin-dependent kinases” (Eur J Med Chem, 2013)
